MLL AF4-AF9 inh = MLL-AF4/AF9 protein interaction inhibition; AlphaScreen, biotin-AF4 peptide binding to FLAG-AF9; AID 651704; inhibition, % at 10 µM; actives 0.47% (n = 350,000);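 active = every replicate reaching a set inhibition limit, whatever the replicate mean, cut at about 25% in these data; inconclusive = mean inhibition reaches that limit but some replicates miss it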;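 note: 0% = plate neutral control median and 100% = total signal loss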
RAD54 branch = inhibitors of human RAD54 branch migration. Q92698. RAD54 Holliday junction branch migration, FAM/BHQ fluorescence. inhibition, % at 10.4 µM. actives 0.14% (n = 360,000);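 active = mean normalized replicate activity at least 40 and at least half of replicates scoring 40 or more; inconclusive = only one of the two criteria met; inactive = mean below 40 and under half of replicates reaching 40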;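 note: 0% = median of neutral control wells and 100% = median of positive control wells; inhibitors cause a drop in the FAM fluorescence signal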
RAD52 inh = inhibitors of human RAD52 DNA annealing; AID 651710; inhibition, % at 18.7 µM; actives 0.46% (n = 360,000); recombinant RAD52 DNA annealing, FRET fluorescence;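 active = every replicate showing at least 50% inhibition; inconclusive = mean inhibition at least 50% but not in every replicate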
Target sequence (P43351 whole entry, looked up): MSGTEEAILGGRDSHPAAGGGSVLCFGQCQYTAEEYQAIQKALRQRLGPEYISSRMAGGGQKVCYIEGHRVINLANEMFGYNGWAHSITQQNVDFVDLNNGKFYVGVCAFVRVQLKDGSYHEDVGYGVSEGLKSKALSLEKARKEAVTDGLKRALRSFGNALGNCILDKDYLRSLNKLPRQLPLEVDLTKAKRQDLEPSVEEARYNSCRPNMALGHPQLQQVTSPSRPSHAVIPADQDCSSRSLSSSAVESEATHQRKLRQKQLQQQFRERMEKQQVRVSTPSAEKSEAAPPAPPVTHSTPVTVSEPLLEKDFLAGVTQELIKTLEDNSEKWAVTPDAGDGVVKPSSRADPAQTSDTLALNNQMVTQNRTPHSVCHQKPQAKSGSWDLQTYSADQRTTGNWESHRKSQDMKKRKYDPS
FN deposition inh = fibronectin deposition inhibition; AH1F fibroblasts, Alexa488-fibronectin deposition fluorescence, overnight; inhibition, % at 12.6 µM; actives 0.086% (n = 350,000); AID 743247;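 active = mean inhibition across replicates of 30% or more, regardless of how many single replicates reach that level; inconclusive = mean under 30% yet at least half of replicates reach 30%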;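 note: positive control wells lacked labelled fibronectin entirely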
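Assay system: AH1F fibroblasts / Quantity: 10000 cells per well / Medium: DMEM plus 2% serum, read in PBS / Reagent: labelled fibronectin 24 nM / Dosing: single dose, pinned / Times: 1 h cell attachment, overnight exposure to compound and label / Signal: fluorescence, ex 485 nm, em 525 nm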
Glyco luc inh = N-linked glycosylation inhibition. reporter increase, % at 12.5 µM. AID 588692. actives 0.23% (n = 360,000). D54 ERlucT glycosylation luciferase reporter, 24 h; percent of 100 nM tunicamycin response;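 active = mean luciferase reporter signal, scaled so untreated is 0 and the glycosylation-blocking control 100, at or above a set limit in every replicate; inconclusive = mean reaches the limit but not every replicate does; inactive = mean below the limit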;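 note: luciferase carries N-glycosylation sites so blocking glycosylation raises the light; 0% = median of neutral control wells and 100% = median of 100 nM tunicamycin wells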
RAD52 DNA ctr = binds DNA, flagging false RAD52 inhibitor hits; actives 8% (n = 1,000); Salmon sperm DNA/acridine orange FP displacement, DNA binding; AC50, µM; shares compounds with RAD52 inh;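 active = fitted half-maximal concentration for signal loss at or below twice the highest dose tested, in every separate run, actives reach about 64 µM in these data; inconclusive = runs disagree, or flat partial signal loss, or poor fit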
* marks the source's active call; other numbers are inactive results; i = inactive; ? = inconclusive; . = not tested or not shown. Sampled rows, rich in hits. Any-hit rate of the full collection: about 0.92%.

SMILES	MLL AF4-AF9 inh	RAD54 branch	RAD52 inh	FN deposition inh	Glyco luc inh	RAD52 DNA ctr
CC1(C)CC(N=c2cc(-c3ccccc3)oc3ccc(Cl)cc23)CC(C)(C)N1	19	.	101*	-3	?	17µM*
O=C(N[C@H]1CC[C@H](CCn2cc(C3CCCC3)nn2)O[C@H]1CO)c1cccnc1	.	.	.	1	.	.
CN1CCN(CCCNc2nc3ccccc3c3nc(-c4ccccc4)nn23)CC1	19	.	66*	-2	6	i
OCCNc1c2ccccc2nc2ccccc12	-2	.	79*	14	66*	60µM*
NCc1ccc(OCCCN2CCC(C(O)(C3=CCCC3)c3ccccc3)CC2)cc1 (centres undefined)	.	.	67*	-11	.	i
CN1Cc2c(N3CCOCC3)nc3sc(C(=O)c4ccccc4)c(N)c3c2CC1(C)C	.	.	60*	0	-4	i
COc1ccc2c3c([nH]c2c1)C(C)N(CCC(=O)NN)CC3 (centres undefined)	10	27	79*	-5	-4	i
CC[n+]1c(/C=C/c2ccc(OC)c(OC)c2)ccc2ccccc21	0	6	9	-5	-9	.
CN(C)CCCN(C(=O)c1nc2ccccc2s1)c1nc2ccc(F)cc2s1	1	2	84*	-18	1	i
COc1ccc(OC)c2nc3c(C(=O)NCCN(C)C)cccc3nc12	-1	.	105*	18	91*	4.7µM*
CC(=O)N1CCCCN2[C@H](CO)[C@H](c3ccc(C#Cc4ccccc4F)cc3)[C@@H]2C1	-2	9	-10	.	.	.
NC[C@H](O)c1ccc(O)c(O)c1	-2	-5	70*	0	0	i
COc1ccc(OC)c(Nc2c3c(nc4ccccc24)CCC3)c1	-4	10	-1	4	13	.
C(=N\Nc1nc2ccccc2[nH]1)/c1ccccc1	7	3	1	1	-3	.
COc1cc(C(=O)N2CCC(N3CCN(C)CC3)CC2)ccc1Nc1ncc2c(n1)N(C)c1ccccc1C(=O)N2C	17	.	77*	16	.	i
C#CCOCCOCCOCCNc1nc(N2CCN(C(=O)[C@H](CCCCN)n3cc(CN)nn3)CC2)nc(N2CCN(C(=O)[C@H](CO)n3cc([C@@H](N)C(C)C)nn3)CC2)n1	.	-39	60*	-2	2	i
C[C@@H]1CN([C@@H](C)CO)S(=O)(=O)c2ccc(-c3cccnc3)cc2O[C@H]1CN(C)C(=O)C1CCCCC1	2	-3	9	.	.	.
C[C@@H]1CN([C@H](C)CO)C(=O)c2cc(NC(=O)C3CCCCC3)ccc2O[C@@H]1CN(C)Cc1ccc(C(=O)O)cc1	-4	4	-2	.	.	.
CCN(CC)CCNc1ccc(CO)c2oc3cc(Cl)ccc3c(=O)c12	9	105*	57*	3	35*	i
O=C(N[C@H]1CC[C@@H](CCNS(=O)(=O)c2ccccc2)O[C@@H]1CO)c1cccc(F)c1	-2	3	4	15	.	.
CN1CCN(c2ccc(Cl)cc2NC(=O)CCN2C(=O)c3ccccc3C2=O)CC1	24	.	83*	.	0	i
Cc1ccc(-c2csc(NC(=O)C[n+]3cc(-c4ccccc4)n4c3CCC4)n2)cc1	17	11	50*	3	1	i
CS(=O)(=O)N1CC(=O)N2[C@H](CO)[C@H](c3ccc(C#Cc4cccc(F)c4)cc3)[C@@H]2C1	-2	.	-23	.	.	.
CCOc1ccc(CCN2C(=S)N([C@@H](Cc3ccc(O)cc3)CN3CCC[C@@H]3CN3C(=S)NC[C@@H]3Cc3ccccc3)C[C@@H]2CC(C)C)cc1	2	-1	51*	-9	-9	i
CCN(CC)CCCNc1nc2ccccc2c2nc(-c3ccncc3)nn12	2	109*	-80	-1	119*	46µM*
SMILES	MLL AF4-AF9 inh	RAD54 branch	RAD52 inh	FN deposition inh	Glyco luc inh	RAD52 DNA ctr
CCN(CC)CCNC(=O)c1cc(-c2ccco2)nc2ccccc12	6	.	78*	.	2	i
O=C1O[C@@H](c2ccccc2)[C@@H](c2ccccc2)N2[C@@H](c3ccc(O)cc3)[C@]3(C(=O)Nc4ccc(C#CC5=CCCCC5)cc43)[C@@H](C(=O)N3CCCCCCC3)[C@H]12	2	-7	-5	.	.	.
COc1ccc(C2c3ccc4ccccc4c3Oc3ncn(CCN(C)C)c(=N)c32)cc1 (centres undefined)	19	4	57*	-12	12	i
CC(C(=O)Nc1ccc(S(=O)(=O)N2CCCC2)cc1)N(C)CC(=O)Nc1cccc(F)c1 (centres undefined)	1	-4	-6	-4	-2	.
COc1cc2nc(N(CCCN(C)C)C(=O)c3ccc(S(=O)(=O)N4CCc5ccccc54)cc3)sc2cc1OC	9	15	70*	0	-4	i
C[C@@H]1CN([C@@H](C)CO)S(=O)(=O)c2ccc(-c3cccc(F)c3)cc2O[C@H]1CN(C)C(=O)C1CC1	-2	.	.	-6	.	.
OCCN1CCN(CC/C=C2/c3ccccc3Sc3ccc(C(F)(F)F)cc32)CC1	27*	8	58*	3	-5	i
COc1ccc2c3c(n(C)c2c1)[C@H](CO)NCC31CCN(Cc2ccncc2)CC1	16	.	-7	-3	.	.
C[C@@H]1CN([C@H](C)CO)C(=O)c2ccccc2-c2ccccc2CO[C@@H]1CN(C)CC1CC1	.	.	.	6	.	.
O=C(O)c1ccc(N2CCc3ccccc32)c([N+](=O)[O-])c1	4	0	2	-2	1	.
NC(=NCc1ccccc1)NC(=O)c1nc(Cl)c(N)nc1N	8	?	50*	8	-6	i
N#C[C@H]1[C@@H](c2ccc(C3=CCCC3)cc2)[C@H](CO)N1C(=O)c1ccccn1	-2	1	-64	-14	.	.
Cc1c(F)cccc1NC(=O)CCC(=O)O	.	-9	.	-11	0	.
c1ccc(-c2cnnc(SCc3cn4cccnc4n3)n2)cc1	.	.	.	.	-3	.
O=C1c2cccc(NCCCNCCO)c2C(=O)c2cccc(NCCCNCCO)c21	32*	.	91*	.	-18	1.5µM*
COc1ccc(Cl)c2sc(N(CCN(C)C)C(=O)c3ccc4c(c3)OCCO4)nc12	14	.	91*	12	-2	i
CCN1CCCC1CNC(=O)c1cc(N)ccc1OC (centres undefined)	9	32	90*	-10	-2	i
CCOC(=O)Cn1c(COc2ccccc2OC)[n+](C)c2ccccc21	-1	-2	5	1	4	.
CCOC(=O)C(C)(C)Sc1ncnc2nc[nH]c12	.	-2	.	.	0	.
COc1ccc([C@H]2CC=CC[C@@H](C)Oc3ccccc3C(=O)N(C)[C@H](C)C(=O)N2)c(OC)c1 (mixture of isomers)	.	.	.	12	.	.
COc1cccc2c(N/N=C/c3ccc(O)c(O)c3)cc(C)nc12	3	-1	-27	1	0	.
CCN(Cc1ccccc1)S(=O)(=O)c1ccc(C(=O)N(CCCN(C)C)c2nc3cc(OC)ccc3s2)cc1	21	.	59*	-2	-7	i

High-throughput results: PubChem, Broad Institute
